ChEMBL document CHEMBL1138529, “Efficacy, pharmacokinetics, and metabolism of tetrahydroquinoline inhibitors of Plasmodium falciparum protein farnesyltransferase” (Antimicrob Agents Chemother, 2007)
Calls of active or inactive are those of the source.

Experiments:
[1] = tested on: Rattus norvegicus; assay: Toxicity in Plasmodium berghei NK65 infected Sprague-Dawley rat assessed as effect on liver enzyme levels at 50 mg/kg, perorally administered every 8 hrs for 3 days; assay type: organism-based; parameters: dose 50 mg/kg, route oral; details: in vivo, po
In short: (§1)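 Female Sprague-Dawley rats, 10-12 weeks, n = 3 per schedule. Dosed 50 mg/kg by oral gavage every 8 h or every 12 h for 72 h. At the end of dosing, blood was sent to a clinical laboratory for complete blood counts, white cell differentials, electrolytes, glucose, renal function, liver enzymes and cholesterol.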

[2] = biological target: Histamine H1 receptor (Homo sapiens) (UniProt P35367); assay: Inhibition of histamine H1 receptor at 10 uM
In short: (§2)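 Radioligand displacement at a contract lab across a panel of 50 receptors, ion channels and transporters, single test concentration 10 μM; loss of specific ligand binding reported as percent, with >50% decrease counted as significant.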

[3] = Inhibition of dopamine GABA receptor at 10 uM
In short: (§3)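 Radioligand displacement screen at a 10 μM test concentration, run by a contract lab across a panel of 50 receptors, pharmacologically active ion channels and transporters. The read-out is the decrease in specific radiolabeled ligand binding, expressed as a percentage. A decrease above 50% was considered significant.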

[4] = biological target: Beta-1 adrenergic receptor (Homo sapiens) (UniProt P08588); assay: Inhibition of beta-1 adrenergic receptor at 10 uM; in short: as §2
[5] = biological target: Cholecystokinin receptor type A (Homo sapiens) (UniProt P32238); assay: Inhibition of CCK1 receptor at 10 uM
In short: (§4)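 Radioligand displacement screen by a contractor across 50 receptors, ion channels and transporters, test compound at 10 μM; decrease in specific ligand binding expressed as percentage, with >50% decrease taken as significant.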

[6] = biological target: Muscarinic acetylcholine receptor M2 (Homo sapiens) (UniProt P08172); assay: Inhibition of muscarinic M2 receptor at 10 uM; in short: as §2
[7] = tested on: Rattus norvegicus; assay: Toxicity in Plasmodium berghei NK65 infected Sprague-Dawley rat assessed as effect on white blood cell differentials at 50 mg/kg, perorally administered every 12 hrs for 3 days; assay type: organism-based; parameters: dose 50 mg/kg, route oral; details: in vivo, po; in short: as §1
[8] = biological target: 5-hydroxytryptamine receptor 1A (Homo sapiens) (UniProt P08908); assay: Inhibition of 5HT1A receptor at 10 uM; in short: as §4
[9] = biological target: Vasopressin V1a receptor (Homo sapiens) (UniProt P37288); assay: Inhibition of vasopressin V1a receptor at 10 uM; in short: as §2
[10] = biological target: Kappa-type opioid receptor (Homo sapiens) (UniProt P41145); assay: Inhibition of kappa opioid receptor at 10 uM; in short: as §2
[11] = biological target: Sodium-dependent dopamine transporter (Homo sapiens) (UniProt Q01959); assay: Inhibition of DAT at 10 uM; in short: as §4
[12] = biological target: 5-hydroxytryptamine receptor 1B (Homo sapiens) (UniProt P28222); assay: Inhibition of 5HT1B receptor at 10 uM; in short: as §4
[13] = biological target: Alpha-2A adrenergic receptor (Homo sapiens) (UniProt P08913); assay: Inhibition of alpha2 adrenergic receptor at 10 uM; in short: as §2
[14] = tested on: Rattus norvegicus; assay: Toxicity in Plasmodium berghei NK65 infected Sprague-Dawley rat assessed as effect on cholesterol levels at 50 mg/kg, perorally administered every 12 hrs for 3 days; assay type: organism-based; parameters: dose 50 mg/kg, route oral; details: in vivo, po, in the assay text read “every 8 hrs” for “every 12 hrs”; in short: as §1
[15] = biological target: Sodium-dependent noradrenaline transporter (Homo sapiens) (UniProt P23975); assay: Inhibition of NET at 10 uM; in short: as §4
[16] = biological target: Vasoactive intestinal polypeptide receptor 1 (Homo sapiens) (UniProt P32241); assay: Inhibition of VIP1 receptor at 10 uM; in short: as §4
[17] = Elimination half life in BALB/c mouse at 50 mg/kg, po; assay type: ADME, organism-based; parameters: dose 50 mg/kg, route oral; details: in vivo, read-out: beta t1/2
In short: (§5)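 50 mg/kg by oral gavage in 3% EtOH-7% Tween 80-90% normal saline to groups of three females (BALB/c mice, 8–10 weeks, tail bleed; Sprague-Dawley rats, 10–12 weeks, saphenous vein). Plasma extracted with acetonitrile/internal standard, LC/MS; means of three animals. Oral elimination half-life depends on absorption rate as well as elimination.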

[18] = tested on: Rattus norvegicus; assay: Toxicity in Plasmodium berghei NK65 infected Sprague-Dawley rat assessed as effect on electrolyte levels at 50 mg/kg, perorally administered every 12 hrs for 3 days; assay type: organism-based; parameters: dose 50 mg/kg, route oral; details: in vivo, po; in short: as §1
[19] = biological target: 5-hydroxytryptamine receptor 6 (Homo sapiens) (UniProt P50406); assay: Inhibition of 5HT6 receptor at 10 uM; in short: as §4
[20] = Elimination half life in Sprague-Dawley rat at 50 mg/kg, po; assay type: ADME, organism-based; parameters: dose 50 mg/kg, route oral; details: in vivo, read-out: beta t1/2; in short: as §5
[21] = biological target: Adenosine receptor A1 (Homo sapiens) (UniProt P30542); assay: Inhibition of adenosine A1 receptor at 10 uM; in short: as §4
[22] = tested on: Rattus norvegicus; assay: Toxicity in Plasmodium berghei NK65 infected Sprague-Dawley rat assessed as effect on white blood cell differentials at 50 mg/kg, perorally administered every 8 hrs for 3 days; assay type: organism-based; parameters: dose 50 mg/kg, route oral; details: in vivo, po; in short: as §1
[23] = tested on: Mus musculus; assay: Toxicity in BALB/c mouse at 50 mg/kg, po; assay type: organism-based; parameters: dose 50 mg/kg, route oral; details: in vivo
[24] = AUC in Sprague-Dawley rat at 2 mg/kg, iv; assay type: ADME, organism-based; parameters: dose 2 mg/kg, route intravenous; details: plasma
In short: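 Three female Sprague-Dawley rats per group (10–12 weeks), jugular-vein catheterized; 2 mg/kg in 3% EtOH-7% Tween 80-90% normal saline given through the catheter. Plasma drawn from the catheter at set times, acetonitrile extraction with internal standard, LC/MS quantification.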

[25] = AUC in BALB/c mouse at 50 mg/kg, po; assay type: ADME, organism-based; parameters: dose 50 mg/kg, route oral; details: plasma
In short: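 Three female BALB/c mice (lines for mice, 8–10 weeks) or three female Sprague-Dawley rats (10–12 weeks) per group; 50 mg/kg oral gavage in 3% EtOH-7% Tween 80-90% normal saline. Plasma sampled at set times (tail bleed in mice, saphenous vein in rats), extracted with acetonitrile plus internal standard, quantified by LC/MS; AUC as mean of three animals.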

[26] = Oral bioavailability in Sprague-Dawley rat; assay type: ADME, organism-based; details: in vivo
In short: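 Female Sprague-Dawley rats, 10-12 weeks, three per group. Oral gavage at 50 mg/kg and jugular-catheter i.v. dose at 2 mg/kg, both in 3% EtOH-7% Tween 80-90% saline. Plasma taken over time, acetonitrile extraction with internal standard, LC/MS. Bioavailability computed as oral AUC/i.v. AUC.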

[27] = Inhibition of SKCa channel at 10 uM; in short: as §3
[28] = tested on: Rattus norvegicus; assay: Toxicity in Plasmodium berghei NK65 infected Sprague-Dawley rat assessed as effect on glucose levels at 50 mg/kg, perorally administered every 12 hrs for 3 days; assay type: organism-based; parameters: dose 50 mg/kg, route oral; details: in vivo, po, in the assay text read “every 8 hrs” for “every 12 hrs”; in short: as §1

Sequence of Histamine H1 receptor (Homo sapiens) (P35367 whole entry): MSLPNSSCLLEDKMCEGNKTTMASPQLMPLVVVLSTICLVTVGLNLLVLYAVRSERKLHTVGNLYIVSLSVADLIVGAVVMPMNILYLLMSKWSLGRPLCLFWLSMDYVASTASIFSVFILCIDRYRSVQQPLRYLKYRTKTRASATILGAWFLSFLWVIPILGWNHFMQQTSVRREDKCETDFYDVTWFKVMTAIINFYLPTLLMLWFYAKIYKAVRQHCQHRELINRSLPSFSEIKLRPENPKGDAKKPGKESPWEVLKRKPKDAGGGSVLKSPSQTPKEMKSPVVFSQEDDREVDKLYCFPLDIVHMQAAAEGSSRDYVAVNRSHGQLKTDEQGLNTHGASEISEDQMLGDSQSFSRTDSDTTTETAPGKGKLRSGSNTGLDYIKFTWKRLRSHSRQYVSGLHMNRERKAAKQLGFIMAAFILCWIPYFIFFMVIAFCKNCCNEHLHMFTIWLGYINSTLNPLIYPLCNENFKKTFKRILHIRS
Sequence of Alpha-2A adrenergic receptor (Homo sapiens) (P08913 whole entry): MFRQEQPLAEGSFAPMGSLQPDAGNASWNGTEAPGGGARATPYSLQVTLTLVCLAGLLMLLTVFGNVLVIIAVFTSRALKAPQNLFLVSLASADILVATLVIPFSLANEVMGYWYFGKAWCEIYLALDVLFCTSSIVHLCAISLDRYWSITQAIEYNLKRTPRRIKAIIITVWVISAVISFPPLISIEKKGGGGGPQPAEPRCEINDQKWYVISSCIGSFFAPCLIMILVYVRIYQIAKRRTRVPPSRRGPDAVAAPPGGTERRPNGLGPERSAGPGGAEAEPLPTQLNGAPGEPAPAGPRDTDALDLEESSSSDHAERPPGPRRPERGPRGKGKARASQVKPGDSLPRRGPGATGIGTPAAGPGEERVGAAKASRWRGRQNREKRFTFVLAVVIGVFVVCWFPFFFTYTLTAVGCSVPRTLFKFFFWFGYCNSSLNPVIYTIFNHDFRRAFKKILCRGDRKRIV
Sequence of Vasopressin V1a receptor (Homo sapiens) (P37288 whole entry, looked up): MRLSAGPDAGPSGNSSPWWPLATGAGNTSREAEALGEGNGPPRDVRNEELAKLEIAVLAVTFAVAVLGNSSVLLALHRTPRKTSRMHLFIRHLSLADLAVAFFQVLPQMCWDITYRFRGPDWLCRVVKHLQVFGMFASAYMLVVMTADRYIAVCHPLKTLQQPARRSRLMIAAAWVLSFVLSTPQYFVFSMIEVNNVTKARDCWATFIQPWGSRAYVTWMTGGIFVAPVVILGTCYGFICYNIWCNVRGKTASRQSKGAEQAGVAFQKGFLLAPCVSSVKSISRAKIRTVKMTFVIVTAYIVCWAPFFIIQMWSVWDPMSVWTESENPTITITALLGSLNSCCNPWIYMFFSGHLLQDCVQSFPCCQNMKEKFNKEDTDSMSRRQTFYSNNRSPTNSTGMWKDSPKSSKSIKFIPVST
Sequence of Cholecystokinin receptor type A (Homo sapiens) (P32238 whole entry): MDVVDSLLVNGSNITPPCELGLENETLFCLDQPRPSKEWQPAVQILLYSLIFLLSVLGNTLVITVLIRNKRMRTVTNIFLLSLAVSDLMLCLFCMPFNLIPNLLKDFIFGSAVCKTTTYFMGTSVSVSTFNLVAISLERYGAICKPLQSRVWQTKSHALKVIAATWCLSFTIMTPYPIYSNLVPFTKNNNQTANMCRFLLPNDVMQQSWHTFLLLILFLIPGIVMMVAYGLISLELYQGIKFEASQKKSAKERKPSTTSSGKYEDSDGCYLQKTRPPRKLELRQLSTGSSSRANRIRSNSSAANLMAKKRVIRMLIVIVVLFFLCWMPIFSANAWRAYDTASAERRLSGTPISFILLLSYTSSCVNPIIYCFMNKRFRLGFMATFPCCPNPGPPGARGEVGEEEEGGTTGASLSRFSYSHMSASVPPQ
Sequence of 5-hydroxytryptamine receptor 6 (Homo sapiens) (P50406 whole entry): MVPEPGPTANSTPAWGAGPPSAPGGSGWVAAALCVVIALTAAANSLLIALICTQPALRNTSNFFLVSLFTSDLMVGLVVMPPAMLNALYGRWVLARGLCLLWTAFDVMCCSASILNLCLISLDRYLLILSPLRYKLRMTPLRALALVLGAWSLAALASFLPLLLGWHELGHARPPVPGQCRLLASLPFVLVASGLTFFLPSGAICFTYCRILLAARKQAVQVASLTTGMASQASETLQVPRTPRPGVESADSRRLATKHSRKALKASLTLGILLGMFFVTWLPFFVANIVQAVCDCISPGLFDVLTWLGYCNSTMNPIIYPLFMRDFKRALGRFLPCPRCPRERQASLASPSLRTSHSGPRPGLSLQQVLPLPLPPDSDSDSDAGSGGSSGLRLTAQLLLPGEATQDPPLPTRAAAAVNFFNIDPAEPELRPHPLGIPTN
Sequence of 5-hydroxytryptamine receptor 1B (Homo sapiens) (P28222 whole entry): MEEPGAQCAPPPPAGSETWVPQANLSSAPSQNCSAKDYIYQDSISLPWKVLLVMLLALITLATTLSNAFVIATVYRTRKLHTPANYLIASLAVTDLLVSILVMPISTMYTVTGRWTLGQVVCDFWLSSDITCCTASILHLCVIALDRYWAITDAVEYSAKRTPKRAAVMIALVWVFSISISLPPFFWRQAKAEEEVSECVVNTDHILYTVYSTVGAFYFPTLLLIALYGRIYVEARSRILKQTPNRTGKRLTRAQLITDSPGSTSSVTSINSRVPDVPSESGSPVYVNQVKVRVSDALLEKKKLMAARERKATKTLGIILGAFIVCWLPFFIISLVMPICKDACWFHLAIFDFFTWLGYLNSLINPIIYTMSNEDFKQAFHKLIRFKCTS
Sequence of 5-hydroxytryptamine receptor 1A (Homo sapiens) (P08908 whole entry): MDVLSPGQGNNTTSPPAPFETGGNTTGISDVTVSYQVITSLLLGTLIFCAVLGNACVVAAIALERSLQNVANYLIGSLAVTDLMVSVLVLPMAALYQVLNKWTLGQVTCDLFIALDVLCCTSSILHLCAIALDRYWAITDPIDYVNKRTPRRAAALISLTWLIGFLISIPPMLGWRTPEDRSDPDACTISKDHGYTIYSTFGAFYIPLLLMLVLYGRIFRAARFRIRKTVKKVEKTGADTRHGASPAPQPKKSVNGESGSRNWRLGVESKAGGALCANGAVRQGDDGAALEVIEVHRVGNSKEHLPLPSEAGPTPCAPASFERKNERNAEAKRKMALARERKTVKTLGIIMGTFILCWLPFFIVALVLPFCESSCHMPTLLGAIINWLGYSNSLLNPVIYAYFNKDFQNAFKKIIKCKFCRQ
Sequence of Vasoactive intestinal polypeptide receptor 1 (Homo sapiens) (P32241 whole entry): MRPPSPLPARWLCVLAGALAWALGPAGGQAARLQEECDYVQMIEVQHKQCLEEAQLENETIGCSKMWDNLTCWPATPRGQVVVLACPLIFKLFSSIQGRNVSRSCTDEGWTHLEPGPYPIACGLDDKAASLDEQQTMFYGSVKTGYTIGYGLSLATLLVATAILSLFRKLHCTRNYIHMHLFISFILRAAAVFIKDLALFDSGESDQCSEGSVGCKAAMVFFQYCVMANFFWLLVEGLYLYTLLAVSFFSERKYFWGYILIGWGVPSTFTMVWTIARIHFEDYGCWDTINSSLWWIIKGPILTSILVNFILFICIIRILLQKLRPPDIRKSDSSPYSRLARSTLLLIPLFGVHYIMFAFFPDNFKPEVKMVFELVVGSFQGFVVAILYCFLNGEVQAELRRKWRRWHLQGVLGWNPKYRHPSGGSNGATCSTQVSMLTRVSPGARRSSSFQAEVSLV
Sequence of Sodium-dependent noradrenaline transporter (Homo sapiens) (P23975 whole entry): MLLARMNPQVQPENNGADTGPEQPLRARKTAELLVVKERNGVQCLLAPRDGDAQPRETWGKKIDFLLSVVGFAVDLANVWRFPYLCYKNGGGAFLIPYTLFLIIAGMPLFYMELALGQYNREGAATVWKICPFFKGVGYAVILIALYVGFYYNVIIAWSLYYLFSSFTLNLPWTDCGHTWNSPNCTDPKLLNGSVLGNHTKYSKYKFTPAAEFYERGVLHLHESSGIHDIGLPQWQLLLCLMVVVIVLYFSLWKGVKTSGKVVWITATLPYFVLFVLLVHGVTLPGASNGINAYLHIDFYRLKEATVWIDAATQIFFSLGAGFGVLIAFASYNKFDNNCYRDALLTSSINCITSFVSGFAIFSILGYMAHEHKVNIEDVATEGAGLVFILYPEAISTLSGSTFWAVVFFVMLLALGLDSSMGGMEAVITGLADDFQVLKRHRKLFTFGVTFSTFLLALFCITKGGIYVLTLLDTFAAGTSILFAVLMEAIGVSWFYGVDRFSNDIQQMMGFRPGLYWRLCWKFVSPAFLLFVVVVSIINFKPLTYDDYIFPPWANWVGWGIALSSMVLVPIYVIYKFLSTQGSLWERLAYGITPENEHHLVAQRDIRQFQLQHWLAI
Sequence of Beta-1 adrenergic receptor (Homo sapiens) (P08588 whole entry, looked up): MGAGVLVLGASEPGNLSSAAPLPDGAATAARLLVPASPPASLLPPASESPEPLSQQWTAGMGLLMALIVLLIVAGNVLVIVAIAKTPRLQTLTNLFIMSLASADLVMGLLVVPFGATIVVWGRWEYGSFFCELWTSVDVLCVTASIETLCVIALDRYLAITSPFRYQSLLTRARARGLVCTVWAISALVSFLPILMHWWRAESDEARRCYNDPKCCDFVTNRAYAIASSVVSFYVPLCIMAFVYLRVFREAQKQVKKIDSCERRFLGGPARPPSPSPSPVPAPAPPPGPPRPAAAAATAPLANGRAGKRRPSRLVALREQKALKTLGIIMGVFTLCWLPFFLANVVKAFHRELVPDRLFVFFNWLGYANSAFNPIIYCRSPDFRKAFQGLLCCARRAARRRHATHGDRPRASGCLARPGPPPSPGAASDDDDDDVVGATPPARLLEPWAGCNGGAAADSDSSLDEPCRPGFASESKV
Sequence of Adenosine receptor A1 (Homo sapiens) (P30542 whole entry): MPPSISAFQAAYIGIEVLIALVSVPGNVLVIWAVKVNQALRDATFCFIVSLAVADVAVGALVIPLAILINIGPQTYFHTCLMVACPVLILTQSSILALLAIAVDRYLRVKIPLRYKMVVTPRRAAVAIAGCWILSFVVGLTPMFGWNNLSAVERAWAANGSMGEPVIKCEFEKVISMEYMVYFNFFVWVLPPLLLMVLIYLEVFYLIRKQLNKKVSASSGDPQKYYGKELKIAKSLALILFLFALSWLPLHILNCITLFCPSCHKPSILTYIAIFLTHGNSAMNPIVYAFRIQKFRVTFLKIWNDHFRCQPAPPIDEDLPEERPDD

## COC(=O)N1CCC(CN(C2Cc3cc(C#N)ccc3N(Cc3cncn3C)C2)S(=O)(=O)c2ccccn2)CC1 (stereo not drawn)
[1]
  Activity: Non-toxic
[2]
  inhibition: inactive
[3]
  inhibition: inactive
[4]
  inhibition: inactive
[5]
  inhibition: inactive
[6]
  inhibition: 77%
[7]
  Activity: Non-toxic
[8]
  inhibition: inactive
[9]
  inhibition: 81%
[10]
  inhibition: inactive
[11]
  inhibition: inactive
[12]
  inhibition: inactive
[13]
  inhibition: inactive
[14]
  Activity: Non-toxic
[15]
  inhibition: inactive
[16]
  inhibition: inactive
[17]
  half-life: 18 min
[18]
  Activity: Non-toxic
[19]
  inhibition: inactive
[20]
  half-life: 41 min
[21]
  inhibition: inactive
[22]
  Activity: Non-toxic
[23]
  Activity: Non-toxic
[24]
  AUC: 0.533 µM·h
[25]
  AUC: 3.68 µM·h
[26]
  bioavailability: 82%
[27]
  inhibition: inactive
[28]
  Activity: Non-toxic
